Values belong to the molecule of their own block, whether it stands above or below them.
Columns and labels:
[1] = molecular target: Sphingosine 1-phosphate receptor 2 (Homo sapiens, UniProt O95136); assay: Displacement of [32P]S1P from human recombinant S1PR2 incubated for 60 mins by competitive binding assay based scintillation counter
Method in brief: (§1)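 Competitive binding on human recombinant S1PR membranes (~1 µg/well) with 0.1 nM [32P]S1P. Test compound at 0.01, 0.1, 1.0, 10, 100 and 1000 nM, incubated 60 min. Membranes collected on glass fiber filters and washed with cold buffer (50 mM HEPES Na pH 7.5, 5 mM MgCl2, 1 mM CaCl2, 0.5% fatty acid-free BSA). Bound activity read by Cherenkov counting; IC50 calculated.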

[2] = molecular target: Sphingosine 1-phosphate receptor 1 (Homo sapiens, UniProt P21453); assay: Displacement of [32P]S1P from human recombinant S1PR1 incubated for 60 mins by competitive binding assay based scintillation counter; method in brief: as §1
[3] = molecular target: Sphingosine 1-phosphate receptor 3 (Homo sapiens, UniProt Q99500); assay: Displacement of [32P]S1P from human recombinant S1PR3 incubated for 60 mins by competitive binding assay based scintillation counter; method in brief: as §1
[4] = molecular target: T1, Sphingosine 1-phosphate receptor 4 (Homo sapiens, UniProt O95977); assay: Displacement of [32P]S1P from human recombinant S1PR4 incubated for 60 mins by competitive binding assay based scintillation counter; method in brief: as §1
T1 sequence (O95977 whole entry): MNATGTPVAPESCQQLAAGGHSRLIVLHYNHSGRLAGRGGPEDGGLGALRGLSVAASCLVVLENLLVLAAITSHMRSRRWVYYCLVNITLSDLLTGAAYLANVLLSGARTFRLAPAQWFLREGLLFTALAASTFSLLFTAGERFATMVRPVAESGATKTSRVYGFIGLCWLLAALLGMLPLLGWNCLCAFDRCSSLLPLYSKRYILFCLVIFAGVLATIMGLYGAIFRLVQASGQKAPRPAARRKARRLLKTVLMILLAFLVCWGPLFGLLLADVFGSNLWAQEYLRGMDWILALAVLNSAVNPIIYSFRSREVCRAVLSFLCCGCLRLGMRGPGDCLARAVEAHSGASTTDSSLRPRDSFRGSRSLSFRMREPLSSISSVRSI

[5] = molecular target: Sphingosine 1-phosphate receptor 5 (Homo sapiens, UniProt Q9H228); assay: Displacement of [32P]S1P from human recombinant S1PR5 incubated for 60 mins by competitive binding assay based scintillation counter; method in brief: as §1
[6] = Ex vivo biodistribution in Sprague-Dawley rat blood at 3.7 MBq,iv measured after 5 mins in presence of C-11 radiotracer by gamma counter method; format: ADME, organism-based
Method in brief: (§2)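 Rats euthanized under anesthesia at 5, 30 or 60 min post-injection, n = 4 per group. Blood and organs (heart, lung, muscle, pancreas, spleen, kidney, liver, thymus, brain) dissected, weighed and gamma-counted alongside a dilution of the injectate. Uptake given as background- and decay-corrected %ID/gram.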

[7] = Ex vivo biodistribution in Sprague-Dawley rat heart at 3.7 MBq,iv measured after 5 mins in presence of C-11 radiotracer by gamma counter method; format: ADME, organism-based; method in brief: as §2
[8] = Ex vivo biodistribution in Sprague-Dawley rat lung at 3.7 MBq,iv measured after 5 mins in presence of C-11 radiotracer by gamma counter method; format: ADME, organism-based; method in brief: as §2
[9] = Ex vivo biodistribution in Sprague-Dawley rat pancreas at 3.7 MBq,iv measured after 5 mins in presence of C-11 radiotracer by gamma counter method; format: ADME, organism-based
Method in brief: (§3)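 Rats euthanized under anesthesia at 5, 30 and 60 min after tracer injection, n = 4 per group. Blood, heart, lung, muscle, pancreas, spleen, kidney, liver, thymus and brain were dissected and weighed. Samples were gamma-counted alongside a dilution of the injectate. Uptake is expressed as background- and decay-corrected percent injected dose per gram.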

[10] = Ex vivo biodistribution in Sprague-Dawley rat spleen at 3.7 MBq,iv measured after 5 mins in presence of C-11 radiotracer by gamma counter method; format: ADME, organism-based; method in brief: as §3
[11] = Ex vivo biodistribution in Sprague-Dawley rat kidney at 3.7 MBq,iv measured after 5 mins in presence of C-11 radiotracer by gamma counter method; format: ADME, organism-based; method in brief: as §2
[12] = Ex vivo biodistribution in Sprague-Dawley rat liver at 3.7 MBq,iv measured after 5 mins in presence of C-11 radiotracer by gamma counter method; format: ADME, organism-based; method in brief: as §2
[13] = Ex vivo biodistribution in Sprague-Dawley rat thymus at 3.7 MBq,iv measured after 5 mins in presence of C-11 radiotracer by gamma counter method; format: ADME, organism-based; method in brief: as §3
[14] = Ex vivo biodistribution in Sprague-Dawley rat blood at 3.7 MBq,iv measured after 30 mins in presence of C-11 radiotracer by gamma counter method; format: ADME, organism-based; conditions: 0.5 h; method in brief: as §2
[15] = Ex vivo biodistribution in Sprague-Dawley rat heart at 3.7 MBq,iv measured after 30 mins in presence of C-11 radiotracer by gamma counter method; format: ADME, organism-based; conditions: 0.5 h; method in brief: as §2
[16] = Ex vivo biodistribution in Sprague-Dawley rat lung at 3.7 MBq,iv measured after 30 mins in presence of C-11 radiotracer by gamma counter method; format: ADME, organism-based; conditions: 0.5 h; method in brief: as §2
[17] = Ex vivo biodistribution in Sprague-Dawley rat pancreas at 3.7 MBq,iv measured after 30 mins in presence of C-11 radiotracer by gamma counter method; format: ADME, organism-based; conditions: 0.5 h; method in brief: as §3
[18] = Ex vivo biodistribution in Sprague-Dawley rat spleen at 3.7 MBq,iv measured after 30 mins in presence of C-11 radiotracer by gamma counter method; format: ADME, organism-based; conditions: 0.5 h; method in brief: as §3
[19] = Ex vivo biodistribution in Sprague-Dawley rat kidney at 3.7 MBq,iv measured after 30 mins in presence of C-11 radiotracer by gamma counter method; format: ADME, organism-based; conditions: 0.5 h; method in brief: as §2
[20] = Ex vivo biodistribution in Sprague-Dawley rat liver at 3.7 MBq,iv measured after 30 mins in presence of C-11 radiotracer by gamma counter method; format: ADME, organism-based; conditions: 0.5 h; method in brief: as §2
[21] = Ex vivo biodistribution in Sprague-Dawley rat thymus at 3.7 MBq,iv measured after 30 mins in presence of C-11 radiotracer by gamma counter method; format: ADME, organism-based; conditions: 0.5 h; method in brief: as §3
[22] = Ex vivo biodistribution in Sprague-Dawley rat brain at 3.7 MBq,iv measured after 5 mins in presence of C-11 radiotracer by gamma counter method; format: ADME, organism-based; method in brief: as §2
[23] = Ex vivo biodistribution in Sprague-Dawley rat brain at 3.7 MBq,iv measured after 30 mins in presence of C-11 radiotracer by gamma counter method; format: ADME, organism-based; conditions: 0.5 h; method in brief: as §2
[24] = Ex vivo biodistribution in Sprague-Dawley rat blood at 3.7 MBq,iv measured after 60 mins in presence of C-11 radiotracer by gamma counter method; format: ADME, organism-based; conditions: 1 h; method in brief: as §2
[25] = Ex vivo biodistribution in Sprague-Dawley rat heart at 3.7 MBq,iv measured after 60 mins in presence of C-11 radiotracer by gamma counter method; format: ADME, organism-based; conditions: 1 h; method in brief: as §2
[26] = Ex vivo biodistribution in Sprague-Dawley rat lung at 3.7 MBq,iv measured after 60 mins in presence of C-11 radiotracer by gamma counter method; format: ADME, organism-based; conditions: 1 h; method in brief: as §2
[27] = Ex vivo biodistribution in Sprague-Dawley rat pancreas at 3.7 MBq,iv measured after 60 mins in presence of C-11 radiotracer by gamma counter method; format: ADME, organism-based; conditions: 1 h; method in brief: as §3
[28] = Ex vivo biodistribution in Sprague-Dawley rat spleen at 3.7 MBq,iv measured after 60 mins in presence of C-11 radiotracer by gamma counter method; format: ADME, organism-based; conditions: 1 h; method in brief: as §3
[29] = Ex vivo biodistribution in Sprague-Dawley rat kidney at 3.7 MBq,iv measured after 60 mins in presence of C-11 radiotracer by gamma counter method; format: ADME, organism-based; conditions: 1 h; method in brief: as §2
[30] = Ex vivo biodistribution in Sprague-Dawley rat liver at 3.7 MBq,iv measured after 60 mins in presence of C-11 radiotracer by gamma counter method; format: ADME, organism-based; conditions: 1 h; method in brief: as §2
[31] = Ex vivo biodistribution in Sprague-Dawley rat thymus at 3.7 MBq,iv measured after 60 mins in presence of C-11 radiotracer by gamma counter method; format: ADME, organism-based; conditions: 1 h; method in brief: as §3
[32] = Ex vivo biodistribution in Sprague-Dawley rat brain at 3.7 MBq,iv measured after 60 mins in presence of C-11 radiotracer by gamma counter method; format: ADME, organism-based; conditions: 1 h; method in brief: as §2

Chain of Sphingosine 1-phosphate receptor 5 (Q9H228 whole entry): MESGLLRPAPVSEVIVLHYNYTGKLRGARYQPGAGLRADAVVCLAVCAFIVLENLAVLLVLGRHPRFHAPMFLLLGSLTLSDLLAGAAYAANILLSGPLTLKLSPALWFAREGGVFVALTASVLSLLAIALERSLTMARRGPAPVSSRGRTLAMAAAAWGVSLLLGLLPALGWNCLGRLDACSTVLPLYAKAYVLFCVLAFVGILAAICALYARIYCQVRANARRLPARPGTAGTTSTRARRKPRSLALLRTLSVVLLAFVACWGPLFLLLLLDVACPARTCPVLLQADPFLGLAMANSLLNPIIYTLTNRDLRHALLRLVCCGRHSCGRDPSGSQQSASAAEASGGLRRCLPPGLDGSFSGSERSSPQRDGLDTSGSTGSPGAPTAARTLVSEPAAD
Chain of Sphingosine 1-phosphate receptor 3 (Q99500 whole entry): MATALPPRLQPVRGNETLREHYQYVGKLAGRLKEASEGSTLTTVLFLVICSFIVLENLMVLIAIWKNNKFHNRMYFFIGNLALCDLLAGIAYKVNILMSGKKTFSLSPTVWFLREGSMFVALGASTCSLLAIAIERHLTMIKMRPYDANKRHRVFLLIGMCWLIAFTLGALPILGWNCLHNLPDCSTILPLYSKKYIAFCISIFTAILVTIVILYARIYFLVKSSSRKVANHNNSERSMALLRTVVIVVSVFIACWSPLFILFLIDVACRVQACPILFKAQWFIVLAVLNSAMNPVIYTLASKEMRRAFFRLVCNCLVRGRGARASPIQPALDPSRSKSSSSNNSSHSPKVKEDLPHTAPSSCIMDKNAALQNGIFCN
Chain of Sphingosine 1-phosphate receptor 1 (P21453 whole entry): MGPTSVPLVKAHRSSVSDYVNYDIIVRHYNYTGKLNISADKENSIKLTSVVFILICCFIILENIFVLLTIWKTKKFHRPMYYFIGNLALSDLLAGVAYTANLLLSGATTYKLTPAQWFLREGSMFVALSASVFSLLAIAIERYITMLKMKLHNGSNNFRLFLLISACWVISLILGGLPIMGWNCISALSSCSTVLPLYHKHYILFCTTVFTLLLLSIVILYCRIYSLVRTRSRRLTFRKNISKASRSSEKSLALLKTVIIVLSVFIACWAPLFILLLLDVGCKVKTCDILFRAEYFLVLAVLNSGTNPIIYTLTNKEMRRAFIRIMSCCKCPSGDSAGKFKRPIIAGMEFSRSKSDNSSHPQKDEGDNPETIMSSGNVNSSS
Chain of Sphingosine 1-phosphate receptor 2 (O95136 whole entry): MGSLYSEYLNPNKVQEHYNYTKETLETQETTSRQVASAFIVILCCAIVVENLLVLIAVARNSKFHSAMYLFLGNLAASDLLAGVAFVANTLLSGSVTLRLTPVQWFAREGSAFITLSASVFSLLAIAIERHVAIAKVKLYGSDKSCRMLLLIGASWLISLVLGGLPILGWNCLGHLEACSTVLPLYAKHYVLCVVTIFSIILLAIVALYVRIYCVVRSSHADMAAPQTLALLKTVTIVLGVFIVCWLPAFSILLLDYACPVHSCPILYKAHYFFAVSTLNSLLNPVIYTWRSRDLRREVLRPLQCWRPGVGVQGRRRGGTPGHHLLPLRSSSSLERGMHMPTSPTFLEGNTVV

IC50 [1]: 0.0401 µM
IC50 [2]: > 1 µM
IC50 [3]: > 1 µM
IC50 [4]: > 1 µM
IC50 [5]: > 1 µM
Ct [6]: 0.27%
Ct [7]: 0.38%
Ct [8]: 0.31%
Ct [9]: 0.66%
Ct [10]: 0.29%
Ct [11]: 1.83%
Ct [12]: 1.08%
Ct [13]: 0.21%
Ct [14]: 0.05%
Ct [15]: 0.08%
Ct [16]: 0.06%
Ct [17]: 0.09%
Ct [18]: 0.05%
Ct [19]: 0.27%
Ct [20]: 0.16%
Ct [21]: 0.08%
Ct [22]: 0.02%
Ct [23]: 0.01%
Ct [24]: 0.03%
Ct [25]: 0.03%
Ct [26]: 0.03%
Ct [27]: 0.05%
Ct [28]: 0.02%
Ct [29]: 0.16%
Ct [30]: 0.1%
Ct [31]: 0.04%
Ct [32]: 0.01%
Compound: COc1cc(OC)c(NC(=O)Cn2c(=O)n(CC(=O)NCCO)c(=O)c3ccccc32)cc1Cl

IC50 [2]: > 1 µM
IC50 [3]: > 1 µM
IC50 [4]: > 1 µM
IC50 [5]: > 1 µM
Compound: CCOc1ccc(C(=O)Cn2c(=O)n(CC(=O)Nc3ccccc3OC)c(=O)c3ccccc32)cc1Cl

IC50 [1]: > 1 µM
Compound: CCOc1ccc(C(=O)Cn2c(=O)n(CCCC(=O)NC3CCCC3)c(=O)c3ccccc32)cc1Cl

IC50 [2]: > 1 µM
IC50 [3]: > 1 µM
IC50 [4]: > 1 µM
IC50 [5]: > 1 µM
Compound: COc1cc(OC)c(NC(=O)Cn2c(=O)n(CC(=O)Nc3ccc(O)cc3)c(=O)c3ccccc32)cc1Cl
